In the library only some 4.6% were active in any assay of this set; here they are far more common.
OX1R antag-1: blocks the human orexin 1 receptor; CHO/OX1R cells, Fluo-8 calcium fluorescence, orexin A; 330,000 compounds, 0.43% hits; inhibition, % at 5 µM;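 active = inhibition above its plate's threshold, mean inhibition of all tested compounds on the plate plus 3 SD, cut at about 37% in these data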;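 note: 0% = orexin A challenge wells and 100% = SB-334867-A antagonist wells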
GPR7 antag: blocks human GPR7 receptor signaling | P48145 | GPR7-expressing cells, fluorescence antagonist assay | inhibition, % at 4.4 µM | 290,000 compounds, 1.1% hits | AID 1861; in the data active = inhibition above about 16%, passing the limit was not always enough;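 note: cells stimulated with the agonist NPW; 0% = agonist with vehicle and 100% = vehicle without agonist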
Target sequence (P48145 whole entry, looked up): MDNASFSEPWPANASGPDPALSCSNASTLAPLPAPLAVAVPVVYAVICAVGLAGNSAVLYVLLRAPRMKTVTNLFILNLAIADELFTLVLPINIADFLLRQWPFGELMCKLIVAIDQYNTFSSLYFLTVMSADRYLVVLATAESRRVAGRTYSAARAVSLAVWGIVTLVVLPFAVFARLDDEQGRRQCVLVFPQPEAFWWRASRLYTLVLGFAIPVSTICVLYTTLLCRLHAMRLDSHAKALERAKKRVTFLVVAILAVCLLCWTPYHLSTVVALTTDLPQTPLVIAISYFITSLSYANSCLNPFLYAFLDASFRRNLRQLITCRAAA
OX1R antag-2: blocks the human orexin 1 receptor; inhibition, % at 6.6 µM; AID 485270; 330,000 compounds, 1.8% hits; OX1R-expressing cells, FRET antagonist read-out; in the data active = inhibition mostly above about 38%, no sharp cut-off; inactive = mostly below about 40%;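 note: 0% = agonist challenge alone and 100% = reference antagonist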
TAAR1 antagonist: antagonists of human TAAR1; Q96RJ0; CHO RD-HGA16 TAAR1, Fluo-8 calcium fluorescence, antagonist; inhibition, % at 3 µM; 360,000 compounds, 1.5% hits; AID 624466;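 active = inhibition above a per-plate cutoff, the mean inhibition of test compounds on that plate plus 3 SD, cut at about 49% in these data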;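 note: 0% = DMSO plus EC80 beta-PEA response and 100% = DMSO alone without agonist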
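Assay system: RD-HGA16 CHO cells with stable hTAAR1 and Gα16 / Reagent: EC80 β-phenethylamine stimulus / Doses: 3 µM, single point / Timing: dye loading 75 min at 37 °C, then 30 min room temperature / Measured by: Fluo-8 intracellular calcium dye fluorescence, real-time kinetic reads / Controls: vehicle wells and EC80 agonist wells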
CHO parental Ca: counter-screen: ATP calcium response change in parental CHO cells; parental CHO-K1, ATP-induced calcium, Fluo-8 fluorescence; inhibition, % at 5.6 µM; 330,000 compounds, 0.63% hits;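 active = inhibition above that plate's mean sample inhibition plus 3 SD, cut at about 26% in these data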;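 note: 0% = ATP-challenged DMSO wells and 100% = DMSO wells without ATP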
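Measured by: calcium-sensitive Fluo-8 fluorescence / Test system: CHO parental line / Controls: ATP-challenged DMSO wells low, unchallenged DMSO wells high / Measure: % inhibition / Compound: single nominal dose of 5.6 µM per compound / Replicates: single well per compound, no replicates / Reagent: ATP as calcium-mobilizing challenge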
TAAR1 ag: human TAAR1 agonism; Q96RJ0; CHO RD-HGA16 TAAR1, Fluo-8 calcium fluorescence; vehicle wells 0%, saturating PEA agonist 100%; activation, % at 3 µM; 360,000 compounds, 0.99% hits; AID 624467;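 active = activation above the mean activation of all test compounds in the run plus 3 SD, cut at about 38% in these data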
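Test system: RD-HGA16 (CHO) cells co-expressing Gα16 and hTAAR1 | Doses: Single dose, 3 µM | Schedule: 17-24 h seeding, 75 min 37 °C dye, 30 min RT | Evaluation: % activation from peak over basal fluorescence ratio, DMSO-to-PEA scaled | Technique: Kinetic Fluo-8 calcium fluorescence | Benchmarks: Low control DMSO, high control PEA (EC100)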
Active calls of the source: *; / = no result shown.

SMILES	OX1R antag-1	GPR7 antag	OX1R antag-2	TAAR1 antagonist	CHO parental Ca	TAAR1 ag
C/C=C(\C)C(=O)OC1CC(C)(C)C[C@H]2C3=CC[C@@H]4[C@@]5(C)CCC(O[C@@H]6O[C@@H](C(=O)O)[C@@H](O)C(O[C@@H]7OC[C@H](O)[C@@H](O)[C@@H]7O[C@@H]7OC(CO)C(O)[C@@H](O)[C@@H]7O)C6O[C@@H]6OC(CO)C(O)C(O)C6O)[C@@](C)(CO)[C@@H]5CC[C@]4(C)[C@]3(C)CC(O)[C@@]12CO (stereo partly specified)	45	/	9	18	41*	10
CCc1ccc2[nH]c(=O)c(CN(Cc3ccccc3OC)Cc3nnnn3Cc3ccco3)cc2c1	-20	-10	48	40	-21	13
Cc1cc2nc(C(C)(C)C)c(Cc3ccccc3C(F)(F)F)n2c(C)c1Br	/	/	/	-18	/	11
CCOc1ccccc1NC(=O)COC(=O)c1ccc(S(=O)(=O)N2CCCC2)cc1	/	/	/	59*	/	12
CCOc1ccccc1N1CCN(Cc2cccc(OC)c2OC)CC1	-41	-6	8	9	-34	13
CCN(CC)c1ccc(N2C(=O)C3CCCCC3C2=O)cc1[N+](=O)[O-] (stereo unspecified)	-22	5	46	10	-12	11
COc1ccccc1NC(=O)c1c(Nc2ccccc2F)sc(C(=O)Nc2cccc(Cl)c2)c1N	37	10	16	19	42*	16
CN(Cc1ccco1)C(=O)[C@@H](Cc1ccccc1)NC(=O)[C@H]1O[C@@H](n2ccc(=O)[nH]c2=O)[C@H](O)[C@@H]1O	/	/	/	-28	/	1
Cc1nc(Nc2ccccc2)sc1-c1ccccc1	-25	-15	35	-8	-14	-1
CC(C)CC(=O)N=Nc1c(O)[nH]c2ccccc12	-10	-9	53*	-12	-5	1
CC(C)[C@H](CO)N(Cc1cccc(F)c1)c1nc(Nc2cccc(Cl)c2)c2ncn(C(C)C)c2n1	33	/	3	73*	37*	53*
COc1ccc2c(c1)CCc1c(C(=O)NCCc3ccc(OC)c(OC)c3)noc1-2	-21	-15	26	49*	-22	12
COc1cc(N)c(Cc2nccc3cc(OC)c(OC)cc23)cc1OC	-20	-6	19	-4	-24	5
Cc1cc2c(=O)[nH]c(N)nc2[nH]1	/	/	/	-20	/	2
COC(=O)C1=C(C)N(C)C(=NCc2ccccc2C(F)(F)F)NC1c1ccc(Cl)cc1 (stereo unspecified)	/	/	/	15	/	15
C=C1CC(Cn2cc(Br)c(=O)[nH]c2=O)(c2ccc(-c3ccccc3)cc2)OC1=O (stereo unspecified)	/	/	/	68*	/	5
FC(F)Sc1ccc(NC(=S)N2CCN(c3ccccn3)CC2)cc1	/	10	/	33	/	5
CN(CCCC(=O)NCCc1ccccc1)S(=O)(=O)c1ccc([N+](=O)[O-])cc1	-7	0	46*	2	-12	5
C#CCNC(=O)C[C@H]1C[C@@]2(C(=O)OC)C(=C[C@H](COCc3ccccc3)O[C@@H]2C)N(CCC2=CCCCC2)C1=O	/	/	/	-5	/	-1
COc1ccccc1CNC(=O)C1CCCN1S(=O)(=O)c1ccc2c(c1)C(C)(C)C(=O)N2C (stereo unspecified)	/	/	/	-12	/	1
COc1ccc(/C=C2\Sc3ccc(C(=O)N4CCN(Cc5ccccc5)CC4)cc3N(C)C2=O)cc1OC	3	20	17	59*	-1	4
COc1ccc(-c2cc(C(=O)Nc3cc(OC)cc(C(=O)Nc4cccc(C(F)(F)F)c4)c3)[nH]n2)cc1	22	/	20	55*	32*	10
Cc1ccnc(NC(=O)COc2ccc3oc4c(c3c2)CCCC4)c1	7	-4	54*	26	-33	13
Cc1ccc(NNC(=O)c2cc(C(C)(C)C)nn2Cc2ccccc2)cc1	-19	-10	12	-22	-13	-3
Cc1ccc(C)c(Sc2ccc(NC(=O)CCN3C(=O)NC4(CCCC4)C3=O)cc2)c1	60*	/	11	35	63*	8
COc1cccc(C(=O)NCC2CCN(C(=O)C(=O)c3cc4ccccc4o3)CC2)c1	/	/	/	-19	/	0
COc1ccc(CCNc2nc(C)nc3c2oc2ccccc23)cc1OC	31	13	54*	49*	58*	13
Cc1ccc(-n2nc(C(=O)O)c3ccccc3c2=O)cc1C	-10	-16	1	-30	-10	-1
CC(NC(=O)c1ccc([N+](=O)[O-])o1)C1CC2CCC1C2 (stereo unspecified)	-15	/	21	/	-12	/
O=C(N/N=C/c1c(O)ccc2ccccc12)c1cccc(C(F)(F)F)c1	56*	-12	36	62*	7	58*
